Measured values reported in publication PMC8247405 (British Journal of Clinical Pharmacology, 2020).

Legend:
[1] = Plasma pharmacokinetics of SAR247799 in diabetic rats, 5-week chow dosing; assay type: in vivo, Zucker diabetic fatty (ZDF) rats; conditions: ZDF rats; for C (plasma concentration), mean / C (plasma concentration), median: 5 weeks postdosing; for AUC 0–24, mean / AUC 0–24, median: AUC0–24 = C × 24
How it was run: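 ZDF rats received test compound in chow at 0.002, 0.007 or 0.0245% w/w for 5 weeks. Plasma taken at 5 weeks was assayed by LC-MS/MS. AUC0–24 was computed as C × 24, taking the 5-week concentration as the average over the dosing interval.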

[2] = system: Zucker diabetic fatty (ZDF) rats; test: Peripheral blood lymphocyte count in ZDF rats; assay type: in vivo, rat; conditions: 5 weeks
How it was run: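 Male ZDF Fa/Fa rats, randomised by body weight at 9 weeks to control chow or chow with test compound at 0.002, 0.007 or 0.0245% w/w for 5 weeks; lean Fa/+ rats on control chow served as reference. Caudal-vein K₂-EDTA blood was taken under 1.5–2% isoflurane at baseline and 5 weeks. Lymphocytes were counted in fresh blood. Analysis was blinded, with 1-way ANOVA and Dunnett's test versus ZDF control.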

[3] = system: Zucker diabetic fatty (ZDF) rats; test: Heart rate in ZDF rats; assay type: in vivo, rat; conditions: low, intermediate and high dose, 5 weeks
[4] = system: Zucker diabetic fatty (ZDF) rats; test: Renal function; assay type: in vivo, rat; conditions: 5 weeks
How it was run: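 ZDF rats on control or test-compound chow (0.002, 0.007, 0.0245% w/w) for 5 weeks, with lean controls. Creatinine clearance = urinary creatinine × urine volume / plasma creatinine, in µL/min. Kruskal–Wallis with Wilcoxon post hoc tests versus ZDF control.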

[5] = system: Zucker diabetic fatty (ZDF) rats; test: Plasma fructosamine in ZDF rats; assay type: in vivo, rat; conditions: any dose, 5‐week treatment
How it was run: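 ZDF rats were fed control chow or test-compound chow (0.002–0.0245% w/w) from 9 weeks of age; lean rats served as reference. K₂-EDTA blood was drawn from the caudal vein under isoflurane at baseline and after 5 weeks. It was centrifuged at 4°C, 10 min, 10 000 g, and plasma was stored at −80°C. Fructosamine was measured on a clinical chemistry analyser by a blinded experimenter.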

[6] = system: type‐2 diabetes patients; set-up: species or system human; conditions: in vivo
[7] = system: type‐2 diabetes patients; conditions: human, in vivo
[8] = Plasma pharmacokinetics in type-2 diabetes patients; assay type: in vivo, human; conditions: for AUC 0–24, mean / AUC 0–24, median / Cmax, mean / Cmax, median / Tmax, mean / Tmax, median / Rac_AUC 0–24 (accumulation ratio), mean / Rac_AUC 0–24 (accumulation ratio), median / Rac_C max (accumulation ratio), mean / Rac_C max (accumulation ratio), median: n 15
How it was run: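 Type-2 diabetes patients received 1 or 5 mg test compound orally once daily for 28 days (15 per dose cohort). Plasma was sampled at 4 and 12 h postdose on day 1, predose on days 2, 3 and 7, and 3 h postdose on days 14, 21 and 28. Samples were assayed by validated LC-MS/MS (LLOQ 5 ng/mL). Cmax, tmax, trapezoidal AUC0–24 and accumulation ratio were derived by a Bayesian population PK model built in healthy subjects.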

[9] = system: type‐2 diabetes patients; conditions: human, in vivo; remark: listed apart in the source
[10] = system: type‐2 diabetes patients; conditions: human, in vivo; remark: listed apart in the source
[11] = system: type‐2 diabetes patients; conditions: human, in vivo; remark: listed apart in the source
[12] = cited from earlier work
[13] = system: patients; conditions: in vivo; cited from earlier work
[14] = system: renal transplant recipients; conditions: in vivo, cited from earlier work
[15] = system: type‐2 diabetes patients; conditions: human, in vivo; cited from earlier work
[16] = 0.007% (w/w) in chow (intermediate)

Cc1cc(-c2nc3cnc(Oc4cccc(Cl)c4)nc3o2)cc(C)c1OCC(=O)O [SAR247799]
C (plasma concentration), mean ([1]; 0.002% (w/w) in chow (low)): 0.0944 µg/mL
C (plasma concentration), median ([1]; 0.002% (w/w) in chow (low)): 0.0917 µg/mL
AUC 0–24, mean ([1]; 0.002% (w/w) in chow (low)): 2270 ng·h/mL
AUC 0–24, median ([1]; 0.002% (w/w) in chow (low)): 2200 ng·h/mL
C (plasma concentration), mean [1, 16]: 0.423 µg/mL
C (plasma concentration), median [1, 16]: 0.432 µg/mL
AUC 0–24, mean [1, 16]: 10200 ng·h/mL
AUC 0–24, median [1, 16]: 10400 ng·h/mL
C (plasma concentration), mean ([1]; 0.0245% (w/w) in chow (high)): 4.43 µg/mL
C (plasma concentration), median ([1]; 0.0245% (w/w) in chow (high)): 4.60 µg/mL
AUC 0–24, mean ([1]; 0.0245% (w/w) in chow (high)): 106000 ng·h/mL
AUC 0–24, median ([1]; 0.0245% (w/w) in chow (high)): 110000 ng·h/mL
increase in plasma concentration, high vs intermediate dose ([1]; for a 3.5‐fold increase in dose): 10.5 fold
steady state AUC0–24h ([1]; intermediate dose): 10.2 µg/mL
steady state AUC0–24h ([1]; low dose): 2.27 µg/mL
decrease in peripheral blood lymphocytes ([2]; high dose 0.0245% (w/w) chow): 35%
effect on peripheral blood lymphocytes ([2]; intermediate dose 0.007% (w/w) chow): did not reduce lymphocytes
effect on peripheral blood lymphocytes ([2]; low dose 0.002% (w/w) chow): did not reduce lymphocytes
effect on heart rate [3]: None of the doses of SAR247799 altered heart rate
change in creatinine clearance ([4]; high dose): lesser (nonsignificant) increase
reduction in urinary protein:creatinine ratio ([4]; high dose): statistically significant
effect on urinary output ([4]; intermediate dose): significantly blunted the increase in urinary output
fractional excretion of electrolytes (Na+ and Cl−) ([4]; intermediate dose): levels similar to lean control rats
increase in creatinine clearance compared to vehicle‐treated ZDF rats ([4]; intermediate dose): 2.5 fold
reduction in urinary protein:creatinine ratio ([4]; intermediate dose): statistically significant
change in creatinine clearance ([4]; low dose): no increase
effect on urinary protein:creatinine ratio ([4]; low to high dose): dose‐dependent reduction
effect on urinary protein:creatinine ratio ([4]; lowest dose): partial effect
effect on plasma fructosamine [5]: did not alter fructosamine levels
overall effect on FMD [6]: dose‐dependent improvement in FMD
lymphocytes, mean reductions vs placebo [7]: < 8%
steady state AUC0–24h ([8]; 1‐mg/d human dose): 2.97 µg/mL
steady state AUC0–24h ([8]; 5‐mg/d human dose): 14.9 µg/mL
AUC 0–24, mean ([8]; day 1, 1 mg oral once daily): 1030 ng·h/mL
AUC 0–24, median ([8]; day 1, 1 mg oral once daily): 983 ng·h/mL
Cmax, mean ([8]; day 1, 1 mg oral once daily): 57.4 ng/mL
Cmax, median ([8]; day 1, 1 mg oral once daily): 53.8 ng/mL
Tmax, mean ([8]; day 1, 1 mg oral once daily): 2.68 h
Tmax, median ([8]; day 1, 1 mg oral once daily): 2.50 h
AUC 0–24, mean ([8]; day 1, 5 mg oral once daily): 5310 ng·h/mL
AUC 0–24, median ([8]; day 1, 5 mg oral once daily): 5310 ng·h/mL
Cmax, mean ([8]; day 1, 5 mg oral once daily): 310 ng/mL
Cmax, median ([8]; day 1, 5 mg oral once daily): 315 ng/mL
Tmax, mean ([8]; day 1, 5 mg oral once daily): 2.42 h
Tmax, median ([8]; day 1, 5 mg oral once daily): 2.50 h
accumulation ratio ([8]; day 1 to day 14, 1 and 5 mg/d): 2.5–2.9
AUC 0–24, mean ([8]; day 14, 1 mg oral once daily): 2970 ng·h/mL
AUC 0–24, median ([8]; day 14, 1 mg oral once daily): 2780 ng·h/mL
Cmax, mean ([8]; day 14, 1 mg oral once daily): 152 ng/mL
Cmax, median ([8]; day 14, 1 mg oral once daily): 147 ng/mL
Rac_AUC 0–24 (accumulation ratio), mean ([8]; day 14, 1 mg oral once daily): 2.86
Rac_AUC 0–24 (accumulation ratio), median ([8]; day 14, 1 mg oral once daily): 2.70
Rac_C max (accumulation ratio), mean ([8]; day 14, 1 mg oral once daily): 2.66
Rac_C max (accumulation ratio), median ([8]; day 14, 1 mg oral once daily): 2.50
Tmax, mean ([8]; day 14, 1 mg oral once daily): 2.24 h
Tmax, median ([8]; day 14, 1 mg oral once daily): 2.25 h
AUC 0–24, mean ([8]; day 14, 5 mg oral once daily): 14900 ng·h/mL
AUC 0–24, median ([8]; day 14, 5 mg oral once daily): 14800 ng·h/mL
Cmax, mean ([8]; day 14, 5 mg oral once daily): 779 ng/mL
Cmax, median ([8]; day 14, 5 mg oral once daily): 760 ng/mL
Rac_AUC 0–24 (accumulation ratio), mean ([8]; day 14, 5 mg oral once daily): 2.79
Rac_AUC 0–24 (accumulation ratio), median ([8]; day 14, 5 mg oral once daily): 2.73
Rac_C max (accumulation ratio), mean ([8]; day 14, 5 mg oral once daily): 2.54
Rac_C max (accumulation ratio), median ([8]; day 14, 5 mg oral once daily): 2.46
Tmax, mean ([8]; day 14, 5 mg oral once daily): 2.15 h
Tmax, median ([8]; day 14, 5 mg oral once daily): 2.25 h
Patients with TEAE: Arthropod sting [9]: 0 n (%)
Patients with TEAE: Contusion [9]: 0 n (%)
Patients with TEAE: Diarrhoea [9]: 0 n (%)
Patients with TEAE: Dyspepsia [9]: 0 n (%)
Patients with TEAE: Headache [9]: 1 (6.7%) n (%)
Patients with TEAE: Injury, poisoning and procedural complications [9]: 0 n (%)
Patients with TEAE: Leading to treatment discontinuation [9]: 0 n (%)
Patients with TEAE: Nausea [9]: 1 (6.7%) n (%)
Patients with TEAE: Oropharyngeal pain [9]: 0 n (%)
Patients with TEAE: Otitis externa [9]: 0 n (%)
Patients with TEAE: Severe AE [9]: 0 n (%)
Patients with TEAE: Skin abrasion [9]: 0 n (%)
Patients with TEAE: Traumatic haematoma [9]: 0 n (%)
Patients with TEAE: Ventricular extrasystoles [9]: 0 n (%)
tolerability [9]: well tolerated
heart rate increase [10]: no increase
heart rate, mean difference vs placebo (maximum decrease) [10]: −6.4 beats/min
mean heart rate increase [10]: 0–4 beats/min
effect on blood pressure [11]: did not affect blood pressure
elimination half‐life [12]: 32 h

CCC(CC)CC1(C(=O)Nc2ccccc2SC(=O)C(C)C)CCCCC1 [dalcetrapib]
effect on FMD and CV events [13]: neutral on both FMD and CV events

CCCCCCCCc1ccc(CCC(N)(CO)CO)cc1 [fingolimod]
effect on creatinine clearance ([14]; 2.5 mg): creatinine clearance impairment
lymphocyte reduction [14]: 70–80%

CCCc1nn(C)c2c(=O)[nH]c(-c3cc(S(=O)(=O)N4CCN(C)CC4)ccc3OCC)nc12 [sildenafil]
FMD change versus placebo Mean estimate [95% CI] [6]: 0.88%
FMD with treatment [6]: about 5%
Patients with TEAE: Any class [9]: 5 (41.7%) n (%)
Patients with TEAE: Arthropod sting [9]: 0 n (%)
Patients with TEAE: Back pain [9]: 1 (8.3%) n (%)
Patients with TEAE: Cardiac disorders [9]: 1 (8.3%) n (%)
Patients with TEAE: Contusion [9]: 0 n (%)
Patients with TEAE: Cough [9]: 0 n (%)
Patients with TEAE: Diarrhoea [9]: 2 (16.7%) n (%)
Patients with TEAE: Dyspepsia [9]: 1 (8.3%) n (%)
Patients with TEAE: Epistaxis [9]: 0 n (%)
Patients with TEAE: Erythema [9]: 2 (16.7%) n (%)
Patients with TEAE: Gastroesophageal reflux disease [9]: 1 (8.3%) n (%)
Patients with TEAE: Gastrointestinal disorders [9]: 3 (25.0%) n (%)
Patients with TEAE: General disorders and administration site conditions [9]: 0 n (%)
Patients with TEAE: Headache [9]: 2 (16.7%) n (%)
Patients with TEAE: Infections and infestations [9]: 1 (8.3%) n (%)
Patients with TEAE: Injury, poisoning and procedural complications [9]: 0 n (%)
Patients with TEAE: Leading to treatment discontinuation [9]: 1 (8.3%) n (%)
Patients with TEAE: Musculoskeletal and connective tissue disorders [9]: 1 (8.3%) n (%)
Patients with TEAE: Musculoskeletal pain [9]: 0 n (%)
Patients with TEAE: Nasopharyngitis [9]: 1 (8.3%) n (%)
Patients with TEAE: Nausea [9]: 0 n (%)
Patients with TEAE: Neck pain [9]: 0 n (%)
Patients with TEAE: Nervous system disorders [9]: 2 (16.7%) n (%)
Patients with TEAE: Obstructive airways disorder [9]: 0 n (%)
Patients with TEAE: Oropharyngeal pain [9]: 1 (8.3%) n (%)
Patients with TEAE: Orthostatic intolerance [9]: 0 n (%)
Patients with TEAE: Otitis externa [9]: 0 n (%)
Patients with TEAE: Palpitations [9]: 0 n (%)
Patients with TEAE: Pruritus [9]: 0 n (%)
Patients with TEAE: Respiratory, thoracic and mediastinal disorders [9]: 1 (8.3%) n (%)
Patients with TEAE: Severe AE [9]: 0 n (%)
Patients with TEAE: Skin abrasion [9]: 0 n (%)
Patients with TEAE: Skin and subcutaneous tissue disorders [9]: 2 (16.7%) n (%)
Patients with TEAE: Traumatic haematoma [9]: 0 n (%)
Patients with TEAE: Ventricular extrasystoles [9]: 1 (8.3%) n (%)
Patients with TEAE: Vessel puncture site haematoma [9]: 0 n (%)
Patients with TEAE: Vomiting [9]: 0 n (%)
heart rate change [10]: no change
mean heart rate increase [10]: 3–6 beats/min
vasodilatory effect (blood pressure, BAD) [11]: no blood pressure‐lowering or BAD increase
FMD increase from baseline compared to placebo [15]: ≥ 3%
FMD increases from baseline [15]: 5–6%
effect on FMD [15]: failed to improve FMD

CCOC(=O)N1c2ccc(C(F)(F)F)cc2[C@@H](N(Cc2cc(C(F)(F)F)cc(C(F)(F)F)c2)C(=O)OC)C[C@H]1CC [torcetrapib]
effect on FMD [13]: pharmacological decrease in FMD
